First the molecules themselves.
B1: tRNA (parent)
chain: GUUCCGUUGGCGUAAUGGUAACGCGUCUCCCUCCUAAGGAGAAGACUGCGGGUUCGAGUCCCGUACGGAACG

Variants at the floor of the assay were thinned out.

The data set covers variants of B1. Briefly: yeast fitness relative to wild type (ratio to wild type); higher = fitter; tRNA-Arg(CCU), competitive growth, 37 C, YPD. A digest of the protocol: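 For this measurement, the tRNA-Arg(CCU) gene was varied by chemical synthesis at a 3% per-site mutation rate across 69 sites, and each variant was placed at the native genomic locus in Saccharomyces cerevisiae. The pooled strains went through a 24-hour competition in YPD at 37°C in six parallel replicates, with amplicons from start and end populations read by 100-nucleotide paired-end sequencing. Darwinian fitness relative to wild type followed from the change in each genotype's frequency. Genotypes needed ≥ 100 starting reads, and estimates < 0.5 were set to 0.5.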
As to C24A G48C G67C, the yeast fitness is at most 0.5. Regarding U16A C55G, the yeast fitness stood at 0.54. As for U35G A42U A69C, the yeast fitness is at most 0.5. Take C4U C30A A65G G67C: the yeast fitness is at most 0.5. For the variant C5G U59G A65G, the yeast fitness was 0.614. Consider U19C A20U A57G, for which the yeast fitness was found to be 0.695. The same measure for G23A C31A: 0.644; for U7A A21C C29U A37G C55U: 0.568. The same measure for A15G A45U A57C A69C: at most 0.5; for A40U G51A: 0.777; for U2G G44A G51C A65U: at most 0.5. The result for C34G G38A A57G reads 0.539. For the variant C5A C24G A36C A70C, the yeast fitness was at most 0.5. Regarding U19A G68C, the yeast fitness was 0.709. C24G C30U C34U: the yeast fitness was at most 0.5. For the variant C11U A42U C66A, the yeast fitness came to 0.51. Turning to C5G G18A C55A C61U, the yeast fitness was at most 0.5.

Consider U16A U26C C30A, for which the yeast fitness was at most 0.5. Regarding U8C C27G A42C C62G, the yeast fitness is at most 0.5. Take C4U G12C A20G U47A C49U A57U C61A: the yeast fitness was found to be 0.572. Regarding A21C C24G C33A A37G A69C, the yeast fitness is 0.645. The result for U8A C30U A40U G52C reads at most 0.5. Consider U7G A43C U64A, for which the yeast fitness was found to be 0.682. As to C5G G10C G52A, the yeast fitness was at most 0.5. For the variant A20U G50A U59C G67C, the yeast fitness was at most 0.5. The result for U3C U28A reads 0.832; that for U3A C49A A69U, 0.558. Regarding C4U A36U C55A, the yeast fitness turned out to be 0.659. Consider U3G G48C G67A, for which the yeast fitness came to 0.683. For the variant G10C U35G C62G, the yeast fitness stood at 0.52. With C31G A45C C60A G63A, the yeast fitness was at most 0.5. In the case of C29G A57C U59G, the yeast fitness is at most 0.5. As for C5G C24G C60G, the yeast fitness stood at 0.518. The same measure for U28G A57U A70U: 0.721. Consider C29U C33A G63A A65C C66A, for which the yeast fitness is at most 0.5. The same measure for C5U A40C U47C A65U: at most 0.5; for C5U C31G C66U: 0.736. Turning to U19C C24G G50C, the yeast fitness worked out at 0.768. Consider U32A C34A A65C, for which the yeast fitness is 0.523. Take C11G C29U A45C C66G: the yeast fitness was at most 0.5. In the case of A15C A21C A36U U47C G63A G68A, the yeast fitness was at most 0.5.

On to C5G A21G U28C U32C A65U G68A, for which the yeast fitness is at most 0.5.

On to G12C A37C, for which the yeast fitness stood at 0.648. As for U8A G48C A70G, the yeast fitness is at most 0.5. Turning to A45U G50C, the yeast fitness worked out at 0.728. For the variant A15G C46U C61G, the yeast fitness stood at 0.581. For the variant C4U U8C A20G A43C C49A C66A, the yeast fitness was at most 0.5.

Take C4U G6A C61A: the yeast fitness is at most 0.5. For C30G A69U, the yeast fitness was determined as 0.669. As to C11G G41A, the yeast fitness is 0.586. As for G9A C11U, the yeast fitness is 0.928.

Take C34G C46U A57U C60G A65C: the yeast fitness was at most 0.5. On to C31U A40G C46G A65G, for which the yeast fitness is at most 0.5. As for G6U A65C, the yeast fitness stood at 0.799. On to U32C A40U U59C, for which the yeast fitness amounted to 0.718.

Regarding C31G C60G C62U G68A, the yeast fitness is at most 0.5. As to U3C C5A A15U A20G, the yeast fitness was at most 0.5. The same measure for A37U A65U: 0.665; for G44A C66U: 0.86.

As to C27U U32C G41A C55A G63C, the yeast fitness is at most 0.5. As for G10A C24A C30A C31G A43U U54G C62G, the yeast fitness worked out at 0.544. As for G10C A21G G56A, the yeast fitness is at most 0.5. For the variant G9C A15U G17A A37U A45C, the yeast fitness was at most 0.5.

In the case of U28C C33U G41A G52C, the yeast fitness was at most 0.5.

As to C4G U8A G12A A14G G48A A69C, the yeast fitness is at most 0.5. Regarding C11G A14C A37C G44C, the yeast fitness was at most 0.5. In the case of A14G G17A A37G, the yeast fitness was 0.536. The same measure for U8G A43U C49U C55U: at most 0.5; for U3C C33G C60A C66G: at most 0.5. As to G52C G63A, the yeast fitness amounted to 0.642. The same measure for C11A A36G: 0.646; for C29U A42G U64C: 0.592. Take C5U U13A C22U C30A A37G G41C C46G: the yeast fitness is at most 0.5. The result for C4U A43G C46U reads 0.994; that for C22G A70U, 1.01; that for C4U U28A C66U, 0.658. G9C U16C A42C: the yeast fitness was at most 0.5.

In the case of C4U G9A C22G C24U A42U U64A G67A, the yeast fitness worked out at 0.572.

In the case of G38A C61G G68C, the yeast fitness is at most 0.5. For A15U C31G C33G A42U, the yeast fitness was at most 0.5. The result for G10A A65C reads 0.786; that for G52C A57U, 0.514; that for C5A C49A U53G, at most 0.5. The result for C4A U16A A43C reads at most 0.5. On to C5A A20U A21U C34G A65G G67A, for which the yeast fitness was at most 0.5.

For the variant C22U G38A G67C, the yeast fitness is at most 0.5.

Consider C5U A21C G23A C49A G52A G56C A57C, for which the yeast fitness was 0.508.

C5U A21U C30G A70U: the yeast fitness turned out to be 0.651. Take U2A G23A C29G C55U: the yeast fitness was at most 0.5.

A14G A45U: the yeast fitness was found to be 0.746.

Regarding U32G A45C, the yeast fitness is 0.692. On to G10C U26A A43G C60U C62U A70C, for which the yeast fitness was at most 0.5. Regarding C60U A65U, the yeast fitness came out at 0.816. As for U26C A65C, the yeast fitness is 0.819.

Regarding G12C A45G U47C, the yeast fitness amounted to 0.502. C66U A69U: the yeast fitness amounted to 0.831. As for A40G C49G U53C A57C A69U, the yeast fitness is at most 0.5. The same measure for U19A G50A A57C: 0.516. The result for C22G C27A C49A G56C A65G reads 0.746. Take A15U C61A: the yeast fitness came to 0.571. In the case of U8C G9A C34U G39C, the yeast fitness is at most 0.5.

As for C5U C34A C49A U59G, the yeast fitness was at most 0.5.

Consider U3A C29G G52A C66G, for which the yeast fitness is at most 0.5. As to C11U G41C A42G, the yeast fitness was determined as 0.547.

For the variant C4A G9A, the yeast fitness was 0.907. For the variant A20G G25C U47A G56C U59C, the yeast fitness is at most 0.5. For U13A A21G C60G C66G, the yeast fitness turned out to be 0.756. Turning to C4U A21C U59C, the yeast fitness was at most 0.5. Regarding G6A A20C C61U, the yeast fitness came to 0.663. Regarding A21C C27U C55G, the yeast fitness was determined as 0.617. C22U C33G C55G: the yeast fitness was 0.537. For G50A C62U, the yeast fitness came to 1. In the case of G6A A21C C33G A45C G50C, the yeast fitness was 0.515. With C31G A37G U54A, the yeast fitness came to 0.681. As for C22U U26C A37C G41C, the yeast fitness is at most 0.5. Turning to A57C C66U, the yeast fitness turned out to be 0.652. The same measure for C4G A42U G48A: 0.575; for U16A A21G C31U C34G A45C C66G: at most 0.5; for G23A A70C: 0.74.

For the variant C11G G44C A57C, the yeast fitness was at most 0.5. C62G G68U: the yeast fitness came out at 0.707.

Turning to C5G C11U C61G, the yeast fitness is at most 0.5. U2C U16A G63A: the yeast fitness was 0.705. For C4G G12A U26A, the yeast fitness was at most 0.5.

As to C34A G68A, the yeast fitness came out at 0.647. C5G A14C G44C: the yeast fitness is at most 0.5.

Turning to C24U C31G C46U, the yeast fitness came to 0.562. The result for U3A U32A U59G reads 0.585; that for A37U C55U, 0.594.

Consider U3C U8G U32A C33G U53A A69C, for which the yeast fitness was at most 0.5.

A15G U32A G52C G68A: the yeast fitness is at most 0.5.

Turning to U3A G44C, the yeast fitness was 0.879.

For the variant G12U A36G A65C, the yeast fitness was 0.561. On to U7C C11G U13G C30U A70C, for which the yeast fitness was at most 0.5.

Turning to C27G C31A C60G, the yeast fitness was at most 0.5. Take C33U A69U: the yeast fitness came to 0.788. With C62G, the yeast fitness stood at 0.924. Take U2A G9A C11U A40U A42C A45G G50C C61U C66U: the yeast fitness was at most 0.5.

On to U3A C27G, for which the yeast fitness was 0.643. In the case of C29G C30G, the yeast fitness is 0.814. In the case of C27U U28A, the yeast fitness stood at 0.699. As for U3A A15G U35C G52A, the yeast fitness stood at 0.525. The result for C4U C5G reads 0.95; that for C27U C30G A40G G51C, at most 0.5. As for C27G C31A A37C G50A C61G, the yeast fitness is at most 0.5.

U3C U19A C46A: the yeast fitness is 0.716. For A14C U35A G50A A69U, the yeast fitness is at most 0.5. The same measure for G6C U8C C66U: 0.73. A43U G48C: the yeast fitness amounted to 0.922. On to C5G C30G G67C, for which the yeast fitness was found to be 0.543.

Take G63A C66U: the yeast fitness was determined as 0.826. In the case of U7A U16C G17A C29U C31A, the yeast fitness was at most 0.5.

Turning to C29G A37U G52A, the yeast fitness was 0.546.

Regarding A21G A40G, the yeast fitness turned out to be 0.986.

Take G23C U47C C60G: the yeast fitness was at most 0.5. In the case of C22G U35A U47C C55U A69C, the yeast fitness came out at 0.542. As to U19G A43C U53C C55G C66U, the yeast fitness was at most 0.5.

With G10A A15G C49G G68U, the yeast fitness was at most 0.5. As for A36G C49G G63A A69C A70C, the yeast fitness is at most 0.5. The result for C34A A42U G68C reads at most 0.5. As to A20C A43U, the yeast fitness turned out to be 0.829. In the case of A15C U26A, the yeast fitness came out at 0.523. Take U19A C55A C61U: the yeast fitness was at most 0.5. Turning to G9A A45U C62A, the yeast fitness is at most 0.5. With C33U A43U G44A C49G G50C C61U C66U, the yeast fitness was at most 0.5. In the case of A37G A42G A70U, the yeast fitness turned out to be 0.539. For the variant C11A A21C C31A C62U, the yeast fitness was at most 0.5.

For the origin of these results see the RNAGym collection of RNA variant scans (doi:10.1126/science.aae0568).
